Data set [1] has as its target T1, Putative amino acid permease/transporter (Trypanosoma cruzi, UniProt D5FGE8).
T1 sequence (D5FGE8 whole entry): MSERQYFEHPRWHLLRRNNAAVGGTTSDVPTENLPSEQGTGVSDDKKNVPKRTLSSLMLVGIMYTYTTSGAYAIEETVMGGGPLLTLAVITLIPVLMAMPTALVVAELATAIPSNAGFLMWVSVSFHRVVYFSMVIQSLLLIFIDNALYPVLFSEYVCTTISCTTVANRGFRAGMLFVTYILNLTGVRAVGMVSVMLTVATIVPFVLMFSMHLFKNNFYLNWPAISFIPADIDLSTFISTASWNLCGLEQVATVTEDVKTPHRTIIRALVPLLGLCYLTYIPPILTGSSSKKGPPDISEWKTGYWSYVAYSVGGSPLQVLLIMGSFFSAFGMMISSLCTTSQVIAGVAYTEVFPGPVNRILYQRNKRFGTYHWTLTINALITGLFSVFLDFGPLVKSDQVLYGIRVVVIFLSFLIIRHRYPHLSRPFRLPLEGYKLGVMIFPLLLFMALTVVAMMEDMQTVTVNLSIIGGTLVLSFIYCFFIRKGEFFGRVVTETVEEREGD
Description: Inhibition of Trypanosoma cruzi Y epimastigotes PAT assessed as reduction in [3H]-putrescine uptake after 10 mins by liquid scintillation counting method. In a few lines: (§1)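 Y-strain epimastigotes from BHT culture were washed twice in PBS. 10^7 cells in PBS-2% glucose were given [3H]-putrescine (5 µM) or [3H]-spermidine (15 µM), 0.4 µCi, with inhibitor at 0–30 µM, later narrowed. Incubation was 10 min at 28 °C or 37 °C, stopped with ice-cold buffer and washed; pellets went to scintillation counting. Nonspecific uptake was taken with a 100-fold molar excess of substrate. IC50 was fit by nonlinear regression.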

The target in data set [2] is T2, Putative amino acid permease/transporter (Trypanosoma cruzi) (UniProt D5FGE8).
T2 sequence (whole entry): T1 sequence (D5FGE8 whole entry)
Description: Inhibition of Trypanosoma cruzi Y epimastigotes PAT assessed as reduction in [3H]-putrescine uptake up to 30 uM after 10 mins by liquid scintillation counting method. In short, it runs like this:
as §1

In data set [3] the target is T1, Putative amino acid permease/transporter. Description: Inhibition of Trypanosoma cruzi Y epimastigotes PAT assessed as reduction in [3H]--spermidine uptake after 10 mins by liquid scintillation counting method. In short, it runs like this:
as §1

In data set [4] the target is T2, Putative amino acid permease/transporter (Trypanosoma cruzi). Description: Inhibition of Trypanosoma cruzi Y epimastigotes PAT assessed as reduction in [3H]--spermidine uptake up to 30 uM after 10 mins by liquid scintillation counting method. In short, it runs like this: as §1
The subject of data set [5] is Leishmania amazonensis. Nature of the data set: Antiparasitic activity against Leishmania amazonensis MHOM/Br/75/Josefa promastigotes by light microscopic method. Type of data set: functional, organism-based.
Data set [6] deals with Trypanosoma cruzi. Nature of the data set: Trypanopcidal activity against Trypanosoma cruzi Y epimastigotes after 48 hrs by Neubauer chamber or MTS dye based assay. It counts as functional, organism-based. In short, it runs like this: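 Y-strain epimastigotes, 10^7 cells/well in BHT (pH 7, 10% FCS, hemin), were exposed to 0–100 µM compound at 28 °C for 48 h. Growth was counted in a Neubauer chamber or by MTS. IC50 is 50% viability relative to untreated control, by nonlinear regression; at least triplicate, three independent assays.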
For orientation: Formazan colour is commonly taken as a measure of viable cells.

In data set [7] the test system is Trypanosoma cruzi. Description: Potentiation of benznidazole-induced trypanopcidal activity against Trypanosoma cruzi Y epimastigotes at 20 uM after 96 hrs by Neubauer chamber or MTS dye based assay. It counts as functional. In a few lines:
(§2)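 Epimastigotes were treated with 30 µM benznidazole alone or with 20 µM polyamine conjugate, for up to 96 h at 28 °C. Parasites were counted (Neubauer or MTS) at 24, 48, 72 and 96 h. Potentiation is the fold change in benznidazole potency with versus without the conjugate.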

Data set [8] concerns Trypanosoma cruzi. Description: Potentiation of benznidazole-induced trypanopcidal activity against Trypanosoma cruzi Y epimastigotes at 20 uM after 72 hrs by Neubauer chamber or MTS dye based assay. Type of data set: functional. In short, it runs like this:
as §2

Data set [9] relates to Trypanosoma cruzi. Description: Ratio of IC50 for Trypanosoma cruzi Y epimastigotes to IC50 for Trypanosoma cruzi Y trypamastigotes. Type of data set: functional.
Data set [10] has as its system HL-60. Description: Cytotoxicity against human HL60 cells. Type of data set: cell-based.
For data set [11], the target named is T1, Putative amino acid permease/transporter. Description: Inhibition of Trypanosoma cruzi Y trypamastigotes PAT assessed as reduction in [3H]-putrescine uptake after 10 mins by liquid scintillation counting method. In a few lines:
(§3)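 Trypomastigotes came from infected VERO cells. 10^7 washed parasites in PBS-2% glucose were given [3H]-putrescine or [3H]-spermidine (0.4 µCi) plus inhibitor for 10 min at 28 °C or 37 °C. The reaction was stopped with ice-cold PBS-glucose, washed and scintillation counted. Background was taken with a 100-fold molar substrate excess. IC50 came from logistic dose-response fit.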

The subject of data set [12] is Trypanosoma cruzi. Description: Potentiation of benznidazole-induced trypanopcidal activity against Trypanosoma cruzi Y epimastigotes at 20 uM after 48 hrs by Neubauer chamber or MTS dye based assay. Type of data set: functional. In a few lines:
as §2

In data set [13] the test system is Vero. Description: Cytotoxicity against African green monkey Vero cells assessed as reduction in cell viability after 24 hrs by crystal violet staining based assay. Conditions: Chlorocebus sabaeus. In short, it runs like this: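 VERO cells (MEM, 10% heat-inactivated FCS, 37 °C, 5% CO2) were seeded at 10^4 cells/well and treated 24 h with compound at 0–50 µM; PBS served as negative control. Cells were fixed 15 min, stained with 0.5% crystal violet, and absorbance read at 570 nm. IC50 was from nonlinear regression.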

The subject of data set [14] is Trypanosoma cruzi. Nature of the data set: Potentiation of benznidazole-induced trypanopcidal activity against Trypanosoma cruzi Y epimastigotes at 20 uM after 24 hrs by Neubauer chamber or MTS dye based assay. It counts as functional. In a few lines: as §2
Data set [15] has as its system Trypanosoma cruzi. Description: Trypanopcidal activity against Trypanosoma cruzi Y trypamastigotes infected in African green monkey Vero cells treated for 5 days by Neubauer chamber or MTS dye based assay. The note with it: 120 h. Type of data set: functional, organism-based. In short, it runs like this: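 VERO cells infected with trypomastigotes were exposed to compound at 0–2.5 µM for five days. Trypomastigote burst was scored after six days of infection. IC50 was obtained by nonlinear regression of dose-response.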

Data set [16] deals with T1, Putative amino acid permease/transporter. Description: Inhibition of Trypanosoma cruzi Y trypamastigotes PAT assessed as reduction in [3H]--spermidine uptake after 10 mins by liquid scintillation counting method. In a few lines:
as §3

Data set [17] has as its system Trypanosoma cruzi. Description: Trypanopcidal activity against Trypanosoma cruzi Y trypamastigotes after 24 hrs by Neubauer chamber or MTS dye based assay. Type of data set: functional, organism-based. In a few lines:
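Culture-derived trypomastigotes, 10^6 cells/mL, were held at 37 °C for 24 h with compound at 0–2.5 µM. Motility was checked microscopically, and viability was counted by Neubauer chamber or MTS against untreated controls. IC50 was from logistic nonlinear regression.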

A short description of data set [18]: Selectivity index, ratio of IC50 for cytotoxicity against African green monkey Vero cells to IC50 for trypanopcidal activity against Trypanosoma cruzi Y trypamastigotes. The note with it: read-out: Ratio IC50. It counts as toxicity, cell-based.

Calls of active or inactive are those of the source. The calls are words filed in the database; no cut-off is given here.

Take `CCCCCCCCCCCCCCCC(=O)NCCCCC(N)C(=O)NCCCNCCCCNCCCN` (centres undefined): in [1], the IC50 is 2.43 µM. For the same molecule, the inhibition result in data set [2] was “Active”.

Regarding `NCCCCNCCCCNCc1c2ccccc2cc2ccccc12`, the IC50 in [3] stood at 13.3 µM; in [1] it was 3.98 µM. For the same molecule, the inhibition entry in data set [4] and in data set [2] was “Active” in each case.

Regarding `NCCC(=O)CN`, in [5], half-maximal inhibition (IC50) required 144 µM.

`Cl.Cl.NCCCCNCc1c2ccccc2cc2ccccc12`: the IC50 is 17 µM in [6]; 8.78 µM in [3]; 20 µM in data set [10]; 4.94 µM in data set [11]; 5.86 µM in data set [13]; 0.52 µM in data set [15]. In addition, the values for the IC50 in data set [1], in data set [16] and in data set [17] were 5.02 µM, 4.86 µM and 0.46 µM, respectively. The “fold change (FC)” value was 11.2 in [7], 6.2 in [8], 1.9 in [12] and 1.5 in data set [14]. The “Ratio IC50” value in data set [9] was determined as 37. The inhibition entry in data set [4] and in data set [2] was “Active” throughout. Moreover, the selectivity ratio in data set [18] came to 12.7.

In general, IC50 refers to the concentration needed to halve the response being measured.
